According to ChEMBL document CHEMBL4428026, “Discovery of New Monocarbonyl Ligustrazine-Curcumin Hybrids for Intervention of Drug-Sensitive and Drug-Resistant Lung Cancer” (J Med Chem, 2016):
Calls of active or inactive are those of the source. No cut-off for these calls is given here.

Columns and labels:
A549 [1] = assay: Induction of ROS generation in human A549 cells 2.1 to 4.2 uM after 60 mins by DHE staining-based fluorescence assay; format: functional, cell-based
Procedure, shortened: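 A549 or A549/DDP cells were treated in triplicate for 60 min with vehicle DMSO (0.1%, v/v) or a range of compound concentrations. Cells were stained with dihydroethidium, and intracellular ROS fluorescence was read on a microplate reader at 300 and 610 nm. Three independent experiments were run.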

[2] = Antiproliferative activity against human LTEP-G2 cells after 72 hrs by MTT assay; format: functional, cell-based
Procedure, shortened: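 Cells (A549, A549/DDP, SPC-A-1, LTEP-G-2, non-tumor bronchial epithelial HBE) were exposed in triplicate to vehicle or compound for 72 h. MTT (5 mg/mL in PBS) was then added for 4 h, formazan was dissolved in DMSO, and absorbance was read at 570 nm. IC50 values were derived from viability.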

Thioredoxin reductase [3] = target: T1, Thioredoxin reductase (Homo sapiens, UniProt Q16881+Q9NNW7+Q86VQ6); assay: Inhibition of thioredoxin reductase in human A549 cells by DTNB dye based microplate spectrophotometry; format: cell-based
Procedure, shortened: (§1)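 A549 or A549/DDP cells were treated with varying compound concentrations for 24 h, then harvested, homogenized and centrifuged. Protein (50 µg) was reacted in triplicate with NADPH and DTNB in TE buffer at 37 °C for 1 h, and TNB was read at 412 nm. Activity was taken from a purified-TrxR standard curve, and IC50 was derived.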

Thioredoxin reductase [4] = target: T1, Thioredoxin reductase; assay: Inhibition of thioredoxin reductase in human A549/CDDP cells by DTNB dye based microplate spectrophotometry; format: cell-based; procedure, shortened: as §1
A549/CDDP [5] = assay: Decrease in TrxR expression in human A549/CDDP cells at 0.6 to 1.2 uM after 24 hrs by Western blot method; format: functional, cell-based
Procedure, shortened: (§2)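 Cells were plated at 1 × 10^6/well overnight, then treated 24 h with vehicle DMSO (0.1%, v/v) or compound (A549, 2.1 or 4.2 µM; A549/DDP, 0.6 or 1.2 µM). Lysis was at 4 °C. Lysates were run on SDS-PAGE (7.5% gel, 20 µg/lane) and immunoblotted with ECL detection; phospho-Akt Ser473 and phospho-ERK Thr202/Tyr204 were probed. Bands were normalized to GAPDH (TrxR, Trx) or β-actin. Three independent experiments were run.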

A549 [6] = assay: Decrease in Trx expression in human A549 cells at 2.1 to 4.2 uM after 24 hrs by Western blot method; format: functional, cell-based; procedure, shortened: as §2
A549/CDDP [7] = assay: Induction of ROS generation in human A549/CDDP cells 0.6 to 1.2 uM after 60 mins by DHE staining-based fluorescence assay in presence of NAC; format: functional, cell-based
A549/CDDP [8] = assay: Induction of ROS generation in human A549/CDDP cells 0.6 to 1.2 uM after 60 mins by DHE staining-based fluorescence assay in presence of GSH; format: functional, cell-based
A549/CDDP [9] = assay: Induction of apoptosis in human A549/CDDP cells assessed as decrease in Bcl2 expression at 0.6 to 1.2 uM after 24 hrs by Western blot method; format: functional, cell-based; procedure, shortened: as §2
A549 [10] = assay: Induction of apoptosis in human A549 cells assessed as increase in Bax to Bcl2 ratio at 2.1 to 4.2 uM after 24 hrs by Western blot method; format: functional, cell-based; procedure, shortened: as §2
A549/CDDP [11] = assay: Induction of apoptosis in human A549/CDDP cells assessed as increase in Bax to Bcl2 ratio at 0.6 to 1.2 uM after 24 hrs by Western blot method; format: functional, cell-based; procedure, shortened: as §2
A549/CDDP [12] = assay: Induction of apoptosis in human A549/CDDP cells assessed as increase in cleaved PARP level at 0.6 to 1.2 uM after 24 hrs by Western blot method; format: functional, cell-based; procedure, shortened: as §2
A549 [13] = assay: Effect on NFkappaB expression in human A549 cells at 2.1 to 4.2 uM after 24 hrs by Western blot method; format: functional, cell-based; procedure, shortened: as §2
A549/CDDP [14] = assay: Effect on ERK expression in human A549/CDDP cells at 0.6 to 1.2 uM after 24 hrs by Western blot method; format: functional, cell-based; procedure, shortened: as §2
A549/CDDP [15] = assay: Inhibition of NFkappaB phosphorylation in human A549/CDDP cells at 0.6 to 1.2 uM after 24 hrs by Western blot method; format: cell-based; procedure, shortened: as §2
[16] = target: RAC-alpha serine/threonine-protein kinase (Homo sapiens) (UniProt P31749); assay: Inhibition of Akt phosphorylation in human A549 cells at 2.1 to 4.2 uM after 24 hrs by Western blot method; format: cell-based; procedure, shortened: as §2
[17] = target: RAC-alpha serine/threonine-protein kinase (Homo sapiens) (UniProt P31749); assay: Inhibition of Akt phosphorylation in human A549/CDDP cells at 0.6 to 1.2 uM after 24 hrs by Western blot method; format: cell-based; procedure, shortened: as §2
A549/CDDP [18] = assay: Inhibition of ERK phosphorylation in human A549/CDDP cells at 0.6 to 1.2 uM after 24 hrs by Western blot method; format: cell-based; procedure, shortened: as §2
A549/CDDP [19] = assay: Decrease in P-gp mRNA level in human A549/CDDP cells at 0.6 to 1.2 uM after 24 hrs by RT-PCR method; format: functional, cell-based
Procedure, shortened: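 A549/DDP cells (1 × 10^6) were treated with vehicle or 0.6 or 1.2 µM compound for 24 h. Total RNA was reverse-transcribed with oligo dT primers. ABCB1 transcripts were quantified by real-time RT-PCR relative to GAPDH and expressed as fold of the 0.1% DMSO control. Three independent experiments were run.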

[20] = target: T2, ATP-dependent translocase ABCB1 (Homo sapiens, UniProt P08183); assay: Inhibition of P-gp in human A549/CDDP cells assessed as accumulation of rhodamine 123 at 0.03 to 1.2 uM by flow cytometry; format: cell-based
Procedure, shortened: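 A549/DDP cells were treated with compound (0.03-1.2 µM), with verapamil as the reference P-gp inhibitor. Intracellular rhodamine 123 accumulation was measured by flow cytometry.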

[21] = target: T2, ATP-dependent translocase ABCB1; assay: Inhibition of P-gp ATPase activity in human A549/CDDP cells at 40 uM by luminescence assay (reference value: 706683 +/- 23554 RLU); format: cell-based
[22] = Acute toxicity in ICR mouse assessed as mortality at 200 to 450 mg/kg, ip measured at 1 hr post treatment; format: organism-based; settings: in vivo
Procedure, shortened: (§3)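 Male and female ICR mice (7 weeks), randomized, 10 per group, given one intraperitoneal dose at 200, 250, 300, 350, 400 or 450 mg/kg. Animals were watched for abnormal behaviour and deaths up to two weeks. Deaths were tallied at 1 h, 4 h, day 3 and days 4-14, with survival on day 14. LD50 was calculated with 95% confidence limits.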

[23] = Acute toxicity in ICR mouse assessed as survival at 300 mg/kg, ip measured on day 14; format: organism-based; settings: in vivo; procedure, shortened: as §3
[24] = Acute toxicity in ICR mouse assessed as survival at 250 mg/kg, ip measured on day 14; format: organism-based; settings: in vivo; procedure, shortened: as §3
[25] = Toxicity in BALB/c nude mouse xenografted with human A549/CDDP cells assessed as body weight at 20 mg/kg, ip administered daily for 15 consecutive days measured on day 1 (reference value: 19.3 +/- 1.55 g); format: organism-based; settings: in vivo
[26] = Toxicity in BALB/c nude mouse xenografted with human A549/CDDP cells assessed as body weight at 40 mg/kg, ip administered daily for 15 consecutive days measured on day 1 (reference value: 19.3 +/- 1.55 g); format: organism-based; settings: in vivo

T2 sequence (P08183 whole entry): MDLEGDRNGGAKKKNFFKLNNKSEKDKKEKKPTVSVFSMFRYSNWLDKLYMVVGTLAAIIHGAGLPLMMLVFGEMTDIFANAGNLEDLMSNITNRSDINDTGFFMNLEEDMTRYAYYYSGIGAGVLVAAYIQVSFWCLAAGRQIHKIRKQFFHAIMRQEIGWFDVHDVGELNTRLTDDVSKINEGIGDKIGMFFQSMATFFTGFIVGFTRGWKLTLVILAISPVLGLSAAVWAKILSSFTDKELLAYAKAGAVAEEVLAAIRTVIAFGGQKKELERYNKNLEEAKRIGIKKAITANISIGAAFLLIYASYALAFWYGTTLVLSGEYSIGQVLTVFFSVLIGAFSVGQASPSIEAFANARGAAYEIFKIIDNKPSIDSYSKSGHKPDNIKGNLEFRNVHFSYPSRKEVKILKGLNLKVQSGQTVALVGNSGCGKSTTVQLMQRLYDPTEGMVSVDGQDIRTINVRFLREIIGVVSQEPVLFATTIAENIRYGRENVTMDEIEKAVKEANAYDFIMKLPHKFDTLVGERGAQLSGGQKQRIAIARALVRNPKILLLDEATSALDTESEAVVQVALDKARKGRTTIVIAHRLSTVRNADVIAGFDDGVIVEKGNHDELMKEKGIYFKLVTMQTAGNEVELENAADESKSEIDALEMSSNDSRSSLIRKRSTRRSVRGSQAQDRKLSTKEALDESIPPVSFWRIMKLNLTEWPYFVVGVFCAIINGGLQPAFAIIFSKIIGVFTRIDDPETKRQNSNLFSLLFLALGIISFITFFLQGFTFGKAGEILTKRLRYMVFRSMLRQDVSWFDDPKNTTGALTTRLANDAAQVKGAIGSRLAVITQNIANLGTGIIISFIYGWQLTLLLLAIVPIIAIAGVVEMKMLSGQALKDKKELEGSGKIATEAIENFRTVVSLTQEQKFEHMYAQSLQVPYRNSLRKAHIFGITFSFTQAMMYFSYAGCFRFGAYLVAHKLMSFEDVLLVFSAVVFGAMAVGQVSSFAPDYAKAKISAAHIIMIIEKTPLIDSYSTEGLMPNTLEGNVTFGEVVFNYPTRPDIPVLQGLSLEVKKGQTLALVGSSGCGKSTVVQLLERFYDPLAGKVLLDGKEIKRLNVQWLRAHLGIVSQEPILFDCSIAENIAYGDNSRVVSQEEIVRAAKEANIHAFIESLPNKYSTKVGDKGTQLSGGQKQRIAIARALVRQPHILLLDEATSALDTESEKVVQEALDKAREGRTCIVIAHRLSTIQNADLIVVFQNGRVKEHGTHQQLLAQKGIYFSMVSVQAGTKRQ
Chain of RAC-alpha serine/threonine-protein kinase (Homo sapiens) (P31749 whole entry): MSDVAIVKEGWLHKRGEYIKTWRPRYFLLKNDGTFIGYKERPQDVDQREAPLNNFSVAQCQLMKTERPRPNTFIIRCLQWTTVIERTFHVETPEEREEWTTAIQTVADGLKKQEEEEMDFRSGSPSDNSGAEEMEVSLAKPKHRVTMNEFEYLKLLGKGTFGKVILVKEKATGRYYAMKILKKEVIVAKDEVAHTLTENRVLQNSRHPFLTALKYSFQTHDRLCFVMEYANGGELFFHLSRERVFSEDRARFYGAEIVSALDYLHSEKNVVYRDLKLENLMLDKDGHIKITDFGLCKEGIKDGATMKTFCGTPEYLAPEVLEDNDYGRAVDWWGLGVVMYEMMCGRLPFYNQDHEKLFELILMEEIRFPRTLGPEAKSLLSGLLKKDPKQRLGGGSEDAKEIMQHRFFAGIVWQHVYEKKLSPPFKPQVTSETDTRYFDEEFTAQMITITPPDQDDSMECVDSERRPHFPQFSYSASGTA

COc1cc(/C=C/C(=O)/C=C/c2nc(C)c(C)nc2C)ccc1O
Activity (A549 [1]): Active | IC50 [2]: 2.88 µM | IC50 (Thioredoxin reductase [3]): 1.49 µM | IC50 (Thioredoxin reductase [4]): 1.22 µM | Activity (A549/CDDP [5]): Active | Activity (A549 [6]): Active | Activity (A549/CDDP [7]): inactive | Activity (A549/CDDP [8]): inactive | Activity (A549/CDDP [9]): Active | Activity (A549 [10]): Active | Activity (A549/CDDP [11]): Active | Activity (A549/CDDP [12]): Active | Activity (A549 [13]): inactive | Activity (A549/CDDP [14]): inactive | inhibition (A549/CDDP [15]): Active | inhibition [16]: Active | inhibition [17]: Active | inhibition (A549/CDDP [18]): Active | Activity (A549/CDDP [19]): Active | inhibition (INH) [20]: Active | Activity [21]: 761592 RLU | Activity [22]: Non-Toxic | survival at 14 day [23]: 50% | survival at 14 day [24]: 60% | Activity [25]: 18.3 g | Activity [26]: 19.9 g
